Results published in ChEMBL document CHEMBL4130397, “Tulongicin, an Antibacterial Tri-Indole Alkaloid from a Deep-Water Topsentia sp. Sponge” (J Nat Prod, 2017).
Values after ≈ are worked out from the molar mass of the structure shown.

What was measured:
Staphylococcus aureus = experiment: Antibacterial activity against Staphylococcus aureus ATCC 29213 by CLSI method; assay type: functional
Outline: (§1)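 Broth MIC per CLSI guidelines against ATCC strains; each compound tested in duplicate in at least two independent experiments; top concentration tested 100 μg/mL.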

HCT-116 = experiment: Cytotoxicity against human HCT116 cells; assay type: cell-based
BSC-1 = experiment: Cytotoxicity against African green monkey BSC1 cells; assay type: cell-based; conditions: Chlorocebus aethiops
[1] = system: Human immunodeficiency virus 1; experiment: Antiviral activity against ENV pseudotyped CCR5-tropic HIV1 isolate YU2 infected in human TZM-bl cells after 24 hrs by luciferase reporter gene assay; assay type: functional, organism-based; conditions: Human immunodeficiency virus 1, isolate YU2, TZM-bl
[2] = system: Human immunodeficiency virus 1; experiment: Antiviral activity against ENV pseudotyped CXCR4-tropic HIV1 HxB2 infected in human TZM-bl cells after 24 hrs by luciferase reporter gene assay; assay type: functional, organism-based; conditions: Human immunodeficiency virus 1, M:B_HXB2R
Escherichia coli = experiment: Antibacterial activity against Escherichia coli ATCC 25922 by CLSI method; assay type: functional; outline: as §1

Compound | MIC (Staphylococcus aureus) [µg/mL] | IC50 (HCT-116) [µM] | IC50 (BSC-1) [µM] | IC50 [1] [µM] | IC50 [2] [µM] | MIC (Escherichia coli) [µg/mL]
O[C@H](C1=NC[C@H](c2c[nH]c3cc(Br)ccc23)N1)c1c[nH]c2cc(Br)ccc12 | 3.7 (≈ 7.58 µM) | 16 | 93 | 3.5 | 4.5 | 100 (≈ 205 µM)
GENTAMICIN | – | – | – | – | – | 1
O=C(C1=NC[C@H](c2c[nH]c3cc(Br)ccc23)N1)c1c[nH]c2cc(Br)ccc12 | 1.1 (≈ 2.26 µM) | 27 | 31 | 9.5 | 12 | > 100
Cc1onc(-c2ccccc2)c1C(=O)N[C@@H]1C(=O)N2[C@@H]1SC(C)(C)[C@@H]2C(=O)O [OXACILLIN] | 0.25 (≈ 0.623 µM) | – | – | – | – | –
Brc1ccc2c(C(C3=NC[C@H](c4c[nH]c5cc(Br)ccc45)N3)c3c[nH]c4cc(Br)ccc34)c[nH]c2c1 | 1.2 (≈ 1.8 µM) | 10 | 46 | 3.9 | 2.7 | > 100
